Data published in PubChem BioAssay AID2465 (Broad Institute, 2010).
Out of some 24,000 compounds screened, fewer than 10 were called active. Rule as the data show it: active = caspase activation above about 5.9%; inconclusive = no clear call, values can overlap the other calls; inactive = below about 2.2%. A selection follows.

assay: Bcl2-A1 antagonists releasing BIM, apoptosis – cell-based, luminescence, HTS, two replicates, primary screen (AID 2465); conditions: MEF A1-2A-BIM cells, caspase-Glo luminescence, 3 h; hits give high values; percent of clofoctol response, DMSO zero; concentration not given here
Procedure, shortened: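 Evaluation: Caspase-3/7 activity from luminescence increase | Assay system: A1-2A-BIM mouse embryonic fibroblasts | Quantity: 2500 MEF cells/well | Medium: RPMI-1640 plus 10% FBS | Detection: Caspase-Glo 3/7 luminescence, 1 h at room temperature | Dosing: 50 nL compound per well, pinned | Timing: Cells settled overnight, compound exposure 3 h at 37 °C, 5% CO2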

Caspase activation, inactive:
CC(C)NC(=O)Nc1ccc2c(c1)C(=O)N([C@H](C)CO)C[C@H](C)[C@@H](CN(C)S(=O)(=O)c1ccc(F)cc1)OCCCC[C@H](C)O2 1.08%
COc1ccc(S(=O)(=O)N(C)C[C@@H]2OCCCC[C@@H](C)Oc3ccc(NC(=O)c4ccccc4)cc3C(=O)N([C@@H](C)CO)C[C@H]2C)cc1 1.47%
C[C@@H]1CCCCO[C@H](CN(C)C(=O)Nc2ccc(C(F)(F)F)cc2)[C@@H](C)CN([C@@H](C)CO)C(=O)c2cc(NS(=O)(=O)c3cccs3)ccc2O1 -0.547%
CCOc1cccc(/C=N/NC(=O)CCCCCC(=O)Nc2ccccc2O)c1OCC -0.952%
C[C@@H]1CN([C@@H](C)CO)C(=O)c2cc(NC(=O)Nc3ccc(C(F)(F)F)cc3)ccc2O[C@@H](C)CCCCO[C@H]1CN(C)C(=O)CCCN(C)C 0.263%
Cc1noc(C)c1NC(=O)N(C)C[C@@H]1Oc2ccc(NS(=O)(=O)c3ccc(F)cc3)cc2CC(=O)N([C@@H](C)CO)C[C@H]1C -0.135%
COc1ccc(S(=O)(=O)Nc2ccc3c(c2)CC(=O)N([C@H](C)CO)C[C@H](C)[C@@H](CN(C)C(=O)NC(C)C)O3)cc1 0.0847%
C[C@H](CO)N1C[C@H](C)[C@@H](CN(C)S(C)(=O)=O)OCCCC[C@H](C)Oc2ccc(NC(=O)Nc3ccc(C(F)(F)F)cc3)cc2C1=O -0.463%
C[C@H]1CCCCO[C@H](CN(C)S(C)(=O)=O)[C@@H](C)CN([C@@H](C)CO)C(=O)c2cc(NC(=O)C3CCCCC3)ccc2O1 -0.127%
C[C@@H]1CN([C@@H](C)CO)C(=O)c2cc(NC(=O)NC3CCCCC3)ccc2O[C@@H](C)CCCCO[C@H]1CN(C)Cc1ccccc1 1.95%
C[C@@H]1CCCCO[C@@H](CN(C)C(=O)Nc2cccc3ccccc23)[C@H](C)CN([C@H](C)CO)C(=O)c2cc(NC(=O)NC3CCCCC3)ccc2O1 -0.528%
COc1ccc(NC(=O)N(C)C[C@H]2OCCCC[C@H](C)Oc3ccc(NC(=O)c4ccncc4)cc3C(=O)N([C@H](C)CO)C[C@@H]2C)cc1 -1.84%
COc1ccc(S(=O)(=O)Nc2cccc3c2O[C@@H](CN(C)C(=O)NC(C)C)[C@H](C)CN([C@@H](C)CO)C3=O)cc1 0.104%
COc1ccc(CN(C)C[C@H]2Oc3ccc(NS(=O)(=O)c4c(C)noc4C)cc3CC(=O)N([C@H](C)CO)C[C@H]2C)cc1 -1.02%
C[C@H]1CCCCO[C@H](CN(C)C(=O)Nc2ccccc2)[C@@H](C)CN([C@@H](C)CO)C(=O)c2cc(NC(=O)c3ccncc3)ccc2O1 0.525%
Cc1ccc(S(=O)(=O)Nc2ccc3c(c2)C(=O)N([C@@H](C)CO)C[C@H](C)[C@@H](CN(C)C(=O)Cc2ccccc2)OCCCC[C@H](C)O3)cc1 -0.949%
C[C@@H]1CN([C@H](C)CO)C(=O)c2cccc(NC(=O)Nc3ccccc3)c2O[C@H]1CN(C)S(C)(=O)=O -0.29%
Cc1ccccc1CN(C)C[C@H]1OCc2cn(nn2)CCCC(=O)N([C@@H](C)CO)C[C@H]1C -0.00464%
C[C@H](CO)N1C[C@H](C)[C@@H](CN(C)S(=O)(=O)c2cccs2)OCCCC[C@H](C)Oc2ccc(NS(=O)(=O)c3ccccc3)cc2C1=O 0.384%
C[C@@H]1CCCCO[C@H](CN(C)Cc2ccccc2)[C@H](C)CN([C@@H](C)CO)C(=O)c2cc(NC(=O)Nc3cccc4ccccc34)ccc2O1 -0.203%
O=C(CCCCCC(=O)Nc1ccccc1O)N/N=C/c1ccc(Br)o1 0.454%
C[C@H](CO)N1C[C@H](C)[C@H](CN(C)Cc2ccc(C(=O)O)cc2)OCc2cn(nn2)CCCC1=O 0.235%
C[C@@H]1CN([C@@H](C)CO)C(=O)c2cc(NC(=O)Nc3ccccc3)ccc2O[C@@H]1CN(C)Cc1ccccc1 -0.201%
CC(C)NC(=O)N(C)C[C@H]1OCCCC[C@H](C)Oc2ccc(NS(=O)(=O)c3cccs3)cc2C(=O)N([C@H](C)CO)C[C@@H]1C 1.03%
COc1ccc(NC(=O)N(C)C[C@@H]2Oc3ccc(NS(=O)(=O)c4ccc(OC)cc4)cc3CC(=O)N([C@H](C)CO)C[C@H]2C)cc1 0.4%
COc1ccc(S(=O)(=O)Nc2cccc3c2O[C@@H](CN(C)C(=O)Nc2cccc4ccccc24)[C@H](C)CN([C@@H](C)CO)C3=O)cc1 -1.43%
C[C@H](O)[C@H](O)[C@@H](O)[C@@H](O)/C=N/NC(=O)CCCCCC(=O)Nc1ccccc1O 0.323%
C[C@@H]1CN([C@@H](C)CO)C(=O)c2cc(NC(=O)Cc3ccccc3)ccc2O[C@@H](C)CCCCO[C@H]1CN(C)C(=O)Cc1ccccc1 1.05%
Cc1noc(C)c1S(=O)(=O)N(C)C[C@@H]1OCCCC[C@H](C)Oc2ccc(NC(=O)Nc3ccc4c(c3)OCO4)cc2C(=O)N([C@H](C)CO)C[C@@H]1C -0.0337%
O=C(CCCCCCC(=O)Nc1ccccc1O)N/N=C/c1ccc(Oc2ccccc2)cc1 0.474%
O=C(NO)c1ccc(C(=O)N/N=C/c2ccc(Br)cc2)cc1 -0.637%
CC(C)NC(=O)Nc1ccc2c(c1)C(=O)N([C@@H](C)CO)C[C@H](C)[C@H](CN(C)C(=O)NC1CCCCC1)OCCCC[C@@H](C)O2 0.925%
C[C@@H]1CN([C@H](C)CO)C(=O)c2cc(NC(=O)c3ccncc3)ccc2O[C@@H](C)CCCCO[C@@H]1CN(C)CC1CC1 -1.05%
C[C@H]1CCCCO[C@H](CN(C)CC2CC2)[C@@H](C)CN([C@@H](C)CO)C(=O)c2cc(NC(=O)CCC(F)(F)F)ccc2O1 -0.204%
C[C@@H]1CCCCO[C@@H](CN(C)S(=O)(=O)c2cccs2)[C@@H](C)CN([C@@H](C)CO)C(=O)c2cc(NS(=O)(=O)c3ccc(F)cc3)ccc2O1 0.628%
C[C@@H]1CCCCO[C@H](CN(C)Cc2ccc(C(F)(F)F)cc2)[C@@H](C)CN([C@@H](C)CO)C(=O)c2cc(NC(=O)c3ccncc3)ccc2O1 -0.085%
C[C@@H]1CCCCO[C@@H](CN(C)S(=O)(=O)c2ccc(F)cc2)[C@@H](C)CN([C@@H](C)CO)C(=O)c2cc(NC(=O)Nc3ccc4c(c3)OCO4)ccc2O1 -0.312%
C[C@H]1CN([C@@H](C)CO)C(=O)Cc2cc(NC(=O)Cn3cnnn3)ccc2O[C@H]1CN(C)CC1CC1 -0.754%
Cc1ccc(S(=O)(=O)N(C)C[C@H]2OCCCC[C@H](C)Oc3ccc(N(C)C)cc3C(=O)N([C@H](C)CO)C[C@@H]2C)cc1 0.228%
C[C@@H]1CN([C@H](C)CO)C(=O)c2cc(NS(=O)(=O)c3ccccc3)ccc2O[C@H]1CN(C)S(=O)(=O)c1cccs1 -0.323%
COc1ccc(S(=O)(=O)Nc2ccc3c(c2)C(=O)N([C@H](C)CO)C[C@@H](C)[C@@H](CN(C)CC2CCCCC2)O3)cc1 -0.24%
CC(C)NC(=O)N(C)C[C@@H]1Oc2ccc(NC(=O)Cn3cnnn3)cc2CC(=O)N([C@H](C)CO)C[C@H]1C 1.87%
COc1cc(OC)c(/C=N/NC(=O)CCCCCCC(=O)Nc2ccccc2O)c(OC)c1 -0.41%
C[C@@H]1CCCCO[C@@H](CN(C)Cc2ccncc2)[C@@H](C)CN([C@H](C)CO)C(=O)c2cc(NS(=O)(=O)c3cccs3)ccc2O1 -0.367%
C[C@@H]1CN([C@H](C)CO)C(=O)Cc2cc(NC(=O)Nc3ccc4c(c3)OCO4)ccc2O[C@H]1CN(C)Cc1ccc(C(F)(F)F)cc1 1.47%
COc1ccc(S(=O)(=O)N(C)C[C@@H]2OCCCC[C@H](C)Oc3ccc(NC(=O)Nc4ccccc4)cc3C(=O)N([C@@H](C)CO)C[C@H]2C)cc1 0.213%
C[C@@H]1CN([C@@H](C)CO)C(=O)CCCn2nncc2CO[C@H]1CN(C)C(=O)CCCN(C)C -0.0755%
COc1ccc(NC(=O)Nc2ccc3c(c2)C(=O)N([C@@H](C)CO)C[C@@H](C)[C@@H](CN(C)S(=O)(=O)c2ccc(C)cc2)OCCCC[C@H](C)O3)cc1 -0.213%
COc1ccc(S(=O)(=O)Nc2ccc3c(c2)CC(=O)N([C@@H](C)CO)C[C@H](C)[C@@H](CN(C)Cc2ccc(C(=O)O)cc2)O3)cc1 1%
C[C@H](CO)N1C[C@H](C)[C@@H](CN(C)Cc2ccc(-c3ccccc3)cc2)Oc2ccc(NC(=O)CCCN(C)C)cc2CC1=O 0.389%
C[C@@H]1CCCCO[C@@H](CN(C)C(=O)C2CCCCC2)[C@H](C)CN([C@H](C)CO)C(=O)c2cc(NC(=O)CCC(F)(F)F)ccc2O1 -0.546%
COc1ccc(S(=O)(=O)N(C)C[C@@H]2Oc3ccc(NC(=O)C4CC4)cc3CC(=O)N([C@@H](C)CO)C[C@H]2C)cc1 -0.0568%
C[C@@H]1CN([C@H](C)CO)C(=O)c2cc(NC(=O)NC3CCCCC3)ccc2O[C@@H](C)CCCCO[C@H]1CN(C)C(=O)Nc1ccccc1 -0.462%
C[C@H](CO)N1C[C@H](C)[C@@H](CN(C)Cc2ccc(C(=O)O)cc2)OCCCC[C@H](C)Oc2ccc(NC(=O)c3ccccc3)cc2C1=O -0.0294%
